# Source: ChEMBL document CHEMBL3120154, “2-[N-Alkyl(R-phenyl)-aminomethyl]-3-phenyl-7-trifluoromethylquinoxalines as anticancer agents inhibitors of folate enzymes” (Eur J Med Chem, 2014)
# Key:
# Format in all cases: functional
# [1] = system: M14; test: Cytotoxicity against human M14 cells at 10^-6 M after 48 hrs by SRB assay; conditions: M14, 48 h, read-out: GI
# Summary of the method: (§1)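 Run in the NCI 60-cell-line screen after a three-line prescreen. Cells got a 48 h drug exposure; viability/growth was estimated with the sulforhodamine B protein assay. Growth inhibition (I%) was recorded at 100, 10, 1, 0.1 and 0.01 micromolar. Percent growth is relative to untreated control cells, and negative values indicate cell kill.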
# [2] = system: U-251; test: Cytotoxicity against human U251 cells at 10^-4 M after 48 hrs by SRB assay; conditions: U-251, 48 h, read-out: GI
# Summary of the method: (§2)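 Second-stage screen in the 60-cell-line human tumor panel at NCI, over a 5-log range (100, 10, 1, 0.1, 0.01 micromolar). Cells were exposed to drug for 48 h and growth was estimated with a sulforhodamine B protein stain. The value is percent growth inhibition at each concentration.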
# [3] = system: SNB-75; test: Cytotoxicity against human SNB75 cells at 10^-4 M after 48 hrs by SRB assay; conditions: SNB-75, 48 h, read-out: GI; summary of the method: as §2
# [4] = system: SF-268; test: Cytotoxicity against human SF268 cells at 10^-4 M after 48 hrs by SRB assay; conditions: SF-268, 48 h, read-out: GI; summary of the method: as §2
# [5] = system: SW-620; test: Cytotoxicity against human SW620 cells at 10^-4 M after 48 hrs by SRB assay; conditions: SW-620, 48 h, read-out: GI; summary of the method: as §2
# [6] = system: KM12; test: Cytotoxicity against human KM12 cells at 10^-4 M after 48 hrs by SRB assay; conditions: KM12, 48 h, read-out: GI; summary of the method: as §1
# [7] = system: HCT-15; test: Cytotoxicity against human HCT15 cells at 10^-4 M after 48 hrs by SRB assay; conditions: HCT-15, 48 h, read-out: GI
# Summary of the method: (§3)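 Run by NCI on its 60-line human tumor cell panel, after a three-cell-line prescreen. Cells were exposed to drug for 48 h over a 5-log range: 100, 10, 1, 0.1 and 0.01 micromolar. Growth was estimated by sulforhodamine B (SRB) protein staining. Percent growth inhibition (I%) was recorded at each concentration relative to untreated control cells.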
# [8] = system: HCT-116; test: Cytotoxicity against human HCT116 cells at 10^-4 M after 48 hrs by SRB assay; conditions: HCT-116, 48 h, read-out: GI; summary of the method: as §3
# [9] = system: HCC 2998; test: Cytotoxicity against human HCC2998 cells at 10^-4 M after 48 hrs by SRB assay; conditions: HCC 2998, 48 h, read-out: GI; summary of the method: as §3
# [10] = system: NCI-H522; test: Cytotoxicity against human NCI-H522 cells at 10^-4 M after 48 hrs by SRB assay; conditions: NCI-H522, 48 h, read-out: GI; summary of the method: as §1
# [11] = system: NCI-H460; test: Cytotoxicity against human NCI-H460 cells at 10^-4 M after 48 hrs by SRB assay; conditions: NCI-H460, 48 h, read-out: GI; summary of the method: as §1
# [12] = system: NCI-H322M; test: Cytotoxicity against human NCI-H322M cells at 10^-4 M after 48 hrs by SRB assay; conditions: read-out: GI; summary of the method: as §1
# [13] = system: HOP-92; test: Cytotoxicity against human HOP92 cells at 10^-4 M after 48 hrs by SRB assay; conditions: HOP-92, 48 h, read-out: GI; summary of the method: as §3
# [14] = system: HOP-62; test: Cytotoxicity against human HOP62 cells at 10^-4 M after 48 hrs by SRB assay; conditions: HOP-62, 48 h, read-out: GI; summary of the method: as §3
# [15] = Cytotoxicity against human EKVX cells at 10^-4 M after 48 hrs by SRB assay; conditions: read-out: GI; summary of the method: as §3
# [16] = system: A549; test: Cytotoxicity against human A549 cells at 10^-4 M after 48 hrs by SRB assay; conditions: A549, 48 h, read-out: GI; summary of the method: as §3
# [17] = system: CCRF-CEM; test: Cytotoxicity against human CCRF-CEM cells at 10^-4 M after 48 hrs by SRB assay; conditions: read-out: GI; summary of the method: as §3
# [18] = system: HL-60(TB); test: Cytotoxicity against human HL-60(TB) cells at 10^-4 M after 48 hrs by SRB assay; conditions: HL-60, 48 h, read-out: GI
# Summary of the method: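 NCI 60-human-tumour-cell-line screen run over a 5-log dose range (100, 10, 1, 0.1 and 0.01 µM). Cells were exposed to drug for 48 h. Growth was estimated by sulforhodamine B protein staining. Values are percent growth inhibition at each concentration, relative to untreated control cells.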
# [19] = system: SF-268; test: Cytotoxicity against human SF268 cells assessed as cell growth at 10^-4 M after 48 hrs by alamar blue assay relative to untreated control; conditions: SF-268, 48 h, read-out: Activity
# Summary of the method: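 Three-cell-line prescreen at NCI. Each line was seeded and pre-incubated, then given a single concentration (10^-4 or 10^-5 M) and incubated for 48 h. The end-point was alamar blue. The value is percent growth of treated cells versus untreated control cells, with negative numbers indicating cell kill.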
# [20] = system: NCI-H460; test: Cytotoxicity against human NCI-H460 cells assessed as cell growth at 10^-4 M after 48 hrs by alamar blue assay relative to untreated control; conditions: NCI-H460, 48 h, read-out: Activity
# Summary of the method: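 Three-cell-line prescreen. Each line was inoculated and preincubated on a microtiter plate, then the agent was added at a single concentration (10^-4 or 10^-5 M) and incubated 48 h. Endpoint was measured with alamar blue, and growth is reported as a percentage of untreated control cells.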
# [21] = system: T47D; test: Cytotoxicity against human T47D cells at 10^-4 M after 48 hrs by SRB assay; conditions: read-out: GI; summary of the method: as §2
# [22] = system: BT-549; test: Cytotoxicity against human BT549 cells at 10^-4 M after 48 hrs by SRB assay; conditions: BT-549, 48 h, read-out: GI; summary of the method: as §3
# [23] = Cytotoxicity against human Hs578T cells at 10^-4 M after 48 hrs by SRB assay; conditions: Hs-578T, read-out: GI; summary of the method: as §3
# [24] = system: MDA-MB-231; test: Cytotoxicity against human MDA-MB-231 cells at 10^-4 M after 48 hrs by SRB assay; conditions: MDA-MB-231, 48 h, read-out: GI; summary of the method: as §1
# [25] = system: NCI/ADR-RES; test: Cytotoxicity against human NCI/ADR-RES cells at 10^-4 M after 48 hrs by SRB assay; conditions: read-out: GI; summary of the method: as §1
# [26] = system: DU-145; test: Cytotoxicity against human DU145 cells at 10^-4 M after 48 hrs by SRB assay; conditions: DU-145, 48 h, read-out: GI; summary of the method: as §3
# [27] = system: CAKI-1; test: Cytotoxicity against human Caki1 cells at 10^-4 M after 48 hrs by SRB assay; conditions: CAKI-1, 48 h, read-out: GI; summary of the method: as §3
# [28] = system: A498; test: Cytotoxicity against human A498 cells at 10^-4 M after 48 hrs by SRB assay; conditions: A498, 48 h, read-out: GI; summary of the method: as §3
# [29] = system: ACHN; test: Cytotoxicity against human ACHN cells at 10^-4 M after 48 hrs by SRB assay; conditions: read-out: GI; summary of the method: as §3
# [30] = Cytotoxicity against human OVCAR4 cells at 10^-4 M after 48 hrs by SRB assay; conditions: OVCAR-4, 48 h, read-out: GI; summary of the method: as §2
# [31] = system: IGROV-1; test: Cytotoxicity against human IGROV1 cells at 10^-4 M after 48 hrs by SRB assay; conditions: IGROV-1, 48 h, read-out: GI; summary of the method: as §3
structure (smiles),measurement,setting,value
CCN(Cc1nc2cc(C(F)(F)F)ccc2nc1-c1ccccc1)c1ccc(OC)c(OC)c1,inhibition of growth at 1 µM,[1],< 40%
same,inhibition of growth at 100 µM,[2],198%
same,inhibition of growth at 100 µM,[3],115%
same,inhibition of growth at 100 µM,[4],99%
same,inhibition of growth at 100 µM,[5],164%
same,inhibition of growth at 100 µM,[6],153%
same,inhibition of growth at 100 µM,[7],171%
same,inhibition of growth at 100 µM,[8],199%
same,inhibition of growth at 100 µM,[9],174%
same,inhibition of growth at 100 µM,[10],164%
same,inhibition of growth at 100 µM,[11],97%
same,inhibition of growth at 100 µM,[12],96%
same,inhibition of growth at 100 µM,[13],184%
same,inhibition of growth at 100 µM,[14],195%
same,inhibition of growth at 100 µM,[15],112%
same,inhibition of growth at 100 µM,[16],177%
same,inhibition of growth at 100 µM,[17],146%
same,inhibition of growth at 100 µM,[18],153%
same,growth at 100 µM,[19],0%
same,growth at 100 µM,[20],0%
same,inhibition of growth at 100 µM,[21],120%
same,inhibition of growth at 100 µM,[22],167%
same,inhibition of growth at 100 µM,[23],162%
same,inhibition of growth at 100 µM,[24],174%
same,inhibition of growth at 100 µM,[25],84%
same,inhibition of growth at 100 µM,[26],173%
same,inhibition of growth at 100 µM,[27],117%
same,inhibition of growth at 100 µM,[28],180%
same,inhibition of growth at 100 µM,[29],142%
same,inhibition of growth at 100 µM,[30],76%
same,inhibition of growth at 100 µM,[31],178%
